Measured values reported in ChEMBL document CHEMBL4196006, “Aryl thiosemicarbazones for the treatment of trypanosomatidic infections” (Eur J Med Chem, 2018).
Calls of active or inactive are those of the source. The rule behind the calls is not given here.

Assays:
[1] = Cytotoxicity against human WI38 cells assessed as growth inhibition at 10 uM after 48 hrs by CellTiter-Glo assay relative to control; values are per cent of control; settings: WI38 cells
[2] = molecular target: CYP2C9 (Homo sapiens, UniProt P11712); experiment: Inhibition of human microsomal CYP2C9 expressed in baculovirus infected BTI-TN-5B1-4 cells at 10 uM incubated for 30 mins by luciferase assay relative to control; assay type: ADME
Procedure, shortened: (§1)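 CYP1A2, 2C9, 2C19, 2D6 and 3A4 in microsomes from baculovirus-infected insect cells, each with a P450-Glo luminogenic substrate. Inhibition read as loss of light; single-point at 10 μM, triplicate.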

[3] = molecular target: T1, Pteridine reductase, putative (Trypanosoma brucei) (UniProt Q581W1); experiment: Inhibition of Trypanosoma brucei PTR1 at 50 uM using H2B as substrate in presence of NADPH by photometric analysis relative to control
T1 sequence (whole entry): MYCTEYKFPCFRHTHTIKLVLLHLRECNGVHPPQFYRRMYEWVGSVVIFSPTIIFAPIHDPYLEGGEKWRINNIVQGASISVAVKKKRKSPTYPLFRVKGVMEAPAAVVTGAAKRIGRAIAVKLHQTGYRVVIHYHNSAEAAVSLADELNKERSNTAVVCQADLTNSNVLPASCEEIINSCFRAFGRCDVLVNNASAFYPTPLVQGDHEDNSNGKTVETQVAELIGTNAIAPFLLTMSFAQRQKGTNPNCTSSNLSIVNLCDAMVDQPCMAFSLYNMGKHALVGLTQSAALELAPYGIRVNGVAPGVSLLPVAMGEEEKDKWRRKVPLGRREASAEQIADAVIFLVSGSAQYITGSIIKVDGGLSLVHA

[4] = tested on: Trypanosoma cruzi; experiment: Antitrypanosomal activity against Trypanosoma cruzi amastigote form infected in human U2OS cells assessed as parasite growth inhibition at 50 uM after 72 hrs relative to control; assay type: functional; settings: for inhibition of growth at 50 µM: read-out: GI
Procedure, shortened: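 U2OS monolayers grown for 24 h, then infected with tissue-derived trypomastigotes of T. cruzi Y strain. Compounds were added 24 h after infection at 50 μM (single-point) or in dose-response, with 72 h exposure. Plates were fixed, stained and analysed by high-content imaging; activity was normalized to infected and non-infected controls. Means of at least two experiments; benznidazole as reference.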

[5] = Cytotoxicity against human 786-O cells assessed as inhibition of mitochondrial viability at 10 uM after 6 hrs by CMXRos staining based assay relative to control; assay type: cell-based, 786-0; settings: read-out: INH
Procedure, shortened: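 Mitochondrial toxicity monitored by MitoTracker Red CMXRos uptake and high-content imaging; compound at 10 μM, triplicate.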

[6] = Cytotoxicity against human A549 cells assessed as growth inhibition at 10 uM after 48 hrs by CellTiter-Glo assay relative to control; values are per cent of control; settings: A549 cells
[7] = molecular target: hERG (KCNH2) (Homo sapiens, UniProt Q12809); experiment: Inhibition of human ERG at 10 uM incubated for 2 hrs by fluorescence polarisation assay relative to control
[8] = molecular target: Aurora kinase B (Homo sapiens, UniProt Q96GD4); experiment: Inhibition of recombinant full-length human aurora B kinase expressed in baculovirus system at 10 uM using MBP as substrate incubated for 45 mins by ADP-glo kinase assay; settings: probe MBP
Procedure, shortened: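 Aurora B activity measured as ADP formation via coupled luciferase ADP-Glo luminescence; single-point at 10 μM, triplicate.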

[9] = molecular target: CYP2C19 (Homo sapiens, UniProt P33261); experiment: Inhibition of human microsomal CYP2C19 expressed in baculovirus infected BTI-TN-5B1-4 cells at 10 uM incubated for 30 mins by luciferase assay relative to control; assay type: ADME
Procedure, shortened: as §1

[10] = tested on: Trypanosoma brucei; experiment: Antitrypanosomal activity against Trypanosoma brucei Lister 427 bloodstream form at 10 uM after 72 hrs by resazurin dye-based assay relative to control; assay type: functional
[11] = tested on: Trypanosoma brucei; experiment: Potentiation of methotrexate-induced antitrypanosomal activity against Trypanosoma brucei Lister 427 bloodstream form at 10 uM after 72 hrs by resazurin dye-based assay relative to control; assay type: functional
[12] = molecular target: T2, CYP1A2 (Homo sapiens, UniProt P05177); experiment: Inhibition of human microsomal CYP1A2 expressed in baculovirus infected BTI-TN-5B1-4 cells at 10 uM incubated for 30 mins by luciferase assay relative to control; assay type: ADME
T2 sequence (P05177 whole entry): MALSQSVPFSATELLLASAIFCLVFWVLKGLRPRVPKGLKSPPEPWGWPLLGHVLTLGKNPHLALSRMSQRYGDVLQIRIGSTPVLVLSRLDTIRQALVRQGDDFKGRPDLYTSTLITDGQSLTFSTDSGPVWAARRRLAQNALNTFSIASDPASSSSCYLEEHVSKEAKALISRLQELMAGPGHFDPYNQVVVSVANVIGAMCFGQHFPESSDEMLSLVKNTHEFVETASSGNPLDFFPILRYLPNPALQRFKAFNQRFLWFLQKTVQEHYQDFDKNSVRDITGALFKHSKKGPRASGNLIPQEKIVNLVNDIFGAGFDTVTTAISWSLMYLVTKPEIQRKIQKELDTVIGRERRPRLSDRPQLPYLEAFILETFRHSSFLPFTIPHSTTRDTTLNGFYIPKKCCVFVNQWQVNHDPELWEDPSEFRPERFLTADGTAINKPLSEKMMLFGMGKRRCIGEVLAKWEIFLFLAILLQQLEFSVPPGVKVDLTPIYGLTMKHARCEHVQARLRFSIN
Procedure, shortened: as §1

[13] = Cytotoxicity against human U2OS cells assessed as viable cells at 50 uM after 72 hrs by MTT assay relative to control; assay type: cell-based; settings: read-out: Activity
[14] = tested on: Trypanosoma brucei; experiment: Antitrypanosomal activity against Trypanosoma brucei Lister 427 bloodstream form assessed as parasite growth inhibition at 50 uM after 72 hrs by SYBR Green assay relative to control; assay type: functional; settings: for inhibition of growth at 50 µM: Lister 427, 72 h, read-out: GI
[15] = tested on: Trypanosoma brucei; experiment: Potentiation of methotrexate-induced antitrypanosomal activity against Trypanosoma brucei Lister 427 bloodstream form at 10 uM after 72 hrs by resazurin dye-based assay; assay type: functional
[16] = molecular target: T3, Pteridine reductase 1 (Leishmania major) (UniProt Q01782); experiment: Inhibition of Leishmania major PTR1 at 50 uM using H2B as substrate in presence of NADPH by photometric analysis relative to control
T3 sequence (whole entry): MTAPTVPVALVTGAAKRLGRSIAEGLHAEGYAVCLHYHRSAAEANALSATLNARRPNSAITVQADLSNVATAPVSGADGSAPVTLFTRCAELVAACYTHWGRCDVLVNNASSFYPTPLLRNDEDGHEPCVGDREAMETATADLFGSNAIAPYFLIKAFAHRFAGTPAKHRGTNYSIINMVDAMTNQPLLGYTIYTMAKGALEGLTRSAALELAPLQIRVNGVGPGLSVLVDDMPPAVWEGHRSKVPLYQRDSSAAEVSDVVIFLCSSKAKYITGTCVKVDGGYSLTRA

[17] = tested on: Leishmania infantum; experiment: Antileishmanial activity against Leishmania infantum amastigote form assessed as parasite growth inhibition at 50 uM after 72 hrs by steady-Glo reagent based assay relative to control; assay type: functional; settings: for inhibition of growth at 50 µM: read-out: GI
Procedure, shortened: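 Intramacrophage L. infantum amastigotes in THP-1-derived macrophages, tested at 50 μM or in dose-response. Plates held 72 h at 37 °C, 5% CO2. Medium was replaced by PBS, macrophages lysed, and parasites read by Steady-Glo luminescence. High-content imaging gave host cell number, infection ratio (infected/total cells) and parasites per infected cell. Values are means of at least two independent experiments.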

[18] = molecular target: CYP2D6 (Homo sapiens, UniProt P10635); experiment: Inhibition of human microsomal CYP2D6 expressed in baculovirus infected BTI-TN-5B1-4 cells at 10 uM incubated for 30 mins by luciferase assay relative to control; assay type: ADME
Procedure, shortened: as §1

[19] = Cytotoxicity against human THP1 cells assessed as viable cells at 100 uM after 72 hrs by MTT assay relative to control; assay type: cell-based, THP-1; settings: read-out: Activity
Procedure, shortened: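 THP-1-derived macrophages exposed to compounds for 72 h, tested at 100 μM or in dose-response; viability read by MTT colorimetric assay.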

[20] = molecular target: CYP3A4 (Homo sapiens, UniProt P08684); experiment: Inhibition of human microsomal CYP3A4 expressed in baculovirus infected BTI-TN-5B1-4 cells at 10 uM incubated for 30 mins by luciferase assay relative to control; assay type: ADME
Procedure, shortened: as §1

Chain of CYP2D6 (P10635 whole entry): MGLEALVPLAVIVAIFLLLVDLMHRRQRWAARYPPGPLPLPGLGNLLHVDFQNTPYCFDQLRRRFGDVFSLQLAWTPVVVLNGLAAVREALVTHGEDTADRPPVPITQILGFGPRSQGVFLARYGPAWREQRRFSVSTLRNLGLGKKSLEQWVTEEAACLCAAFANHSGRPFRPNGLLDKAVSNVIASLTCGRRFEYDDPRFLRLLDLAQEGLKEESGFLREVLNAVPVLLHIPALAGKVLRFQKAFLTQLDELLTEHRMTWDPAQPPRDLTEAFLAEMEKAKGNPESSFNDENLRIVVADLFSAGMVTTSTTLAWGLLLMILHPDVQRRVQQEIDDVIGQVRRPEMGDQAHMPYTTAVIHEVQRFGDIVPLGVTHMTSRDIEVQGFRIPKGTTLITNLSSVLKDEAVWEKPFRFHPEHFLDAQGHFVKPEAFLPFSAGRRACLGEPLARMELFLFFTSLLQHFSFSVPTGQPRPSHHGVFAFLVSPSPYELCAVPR
Chain of CYP2C9 (P11712 whole entry): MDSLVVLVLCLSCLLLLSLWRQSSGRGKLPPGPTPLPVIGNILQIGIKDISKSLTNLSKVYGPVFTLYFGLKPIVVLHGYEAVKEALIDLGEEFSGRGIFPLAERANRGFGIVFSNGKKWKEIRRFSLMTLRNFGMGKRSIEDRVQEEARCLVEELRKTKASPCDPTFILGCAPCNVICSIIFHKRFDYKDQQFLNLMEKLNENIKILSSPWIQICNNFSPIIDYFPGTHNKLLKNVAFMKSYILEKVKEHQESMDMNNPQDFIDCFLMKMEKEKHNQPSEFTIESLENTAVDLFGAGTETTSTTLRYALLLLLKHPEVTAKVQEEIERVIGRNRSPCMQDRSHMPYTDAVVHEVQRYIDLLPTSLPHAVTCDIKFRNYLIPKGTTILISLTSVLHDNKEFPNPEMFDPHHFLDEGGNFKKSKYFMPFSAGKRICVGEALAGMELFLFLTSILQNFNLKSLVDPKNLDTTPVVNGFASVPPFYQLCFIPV
Chain of CYP2C19 (P33261 whole entry): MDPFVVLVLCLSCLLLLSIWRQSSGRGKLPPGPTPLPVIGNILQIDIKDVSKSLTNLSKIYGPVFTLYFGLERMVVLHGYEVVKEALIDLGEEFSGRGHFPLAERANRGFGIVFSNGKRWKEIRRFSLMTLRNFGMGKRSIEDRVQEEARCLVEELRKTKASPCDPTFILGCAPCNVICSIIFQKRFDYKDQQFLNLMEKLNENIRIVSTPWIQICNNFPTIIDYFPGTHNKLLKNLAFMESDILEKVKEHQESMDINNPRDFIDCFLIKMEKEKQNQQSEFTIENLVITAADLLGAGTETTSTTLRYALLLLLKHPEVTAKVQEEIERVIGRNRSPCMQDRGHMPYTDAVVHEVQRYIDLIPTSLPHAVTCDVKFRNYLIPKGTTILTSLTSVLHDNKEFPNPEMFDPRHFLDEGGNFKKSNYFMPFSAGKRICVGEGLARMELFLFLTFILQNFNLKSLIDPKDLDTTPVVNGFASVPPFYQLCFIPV
Chain of Aurora kinase B (Q96GD4 whole entry): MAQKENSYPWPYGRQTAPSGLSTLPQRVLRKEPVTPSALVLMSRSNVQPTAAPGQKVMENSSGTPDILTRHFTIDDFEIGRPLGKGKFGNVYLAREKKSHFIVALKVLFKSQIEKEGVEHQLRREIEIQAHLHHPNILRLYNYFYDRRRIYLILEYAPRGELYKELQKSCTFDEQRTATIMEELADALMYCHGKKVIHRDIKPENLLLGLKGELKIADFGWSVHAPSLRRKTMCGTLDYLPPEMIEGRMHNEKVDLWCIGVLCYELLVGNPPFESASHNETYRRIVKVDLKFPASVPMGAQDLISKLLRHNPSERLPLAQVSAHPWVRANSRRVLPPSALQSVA
Chain of hERG (KCNH2) (Q12809 whole entry): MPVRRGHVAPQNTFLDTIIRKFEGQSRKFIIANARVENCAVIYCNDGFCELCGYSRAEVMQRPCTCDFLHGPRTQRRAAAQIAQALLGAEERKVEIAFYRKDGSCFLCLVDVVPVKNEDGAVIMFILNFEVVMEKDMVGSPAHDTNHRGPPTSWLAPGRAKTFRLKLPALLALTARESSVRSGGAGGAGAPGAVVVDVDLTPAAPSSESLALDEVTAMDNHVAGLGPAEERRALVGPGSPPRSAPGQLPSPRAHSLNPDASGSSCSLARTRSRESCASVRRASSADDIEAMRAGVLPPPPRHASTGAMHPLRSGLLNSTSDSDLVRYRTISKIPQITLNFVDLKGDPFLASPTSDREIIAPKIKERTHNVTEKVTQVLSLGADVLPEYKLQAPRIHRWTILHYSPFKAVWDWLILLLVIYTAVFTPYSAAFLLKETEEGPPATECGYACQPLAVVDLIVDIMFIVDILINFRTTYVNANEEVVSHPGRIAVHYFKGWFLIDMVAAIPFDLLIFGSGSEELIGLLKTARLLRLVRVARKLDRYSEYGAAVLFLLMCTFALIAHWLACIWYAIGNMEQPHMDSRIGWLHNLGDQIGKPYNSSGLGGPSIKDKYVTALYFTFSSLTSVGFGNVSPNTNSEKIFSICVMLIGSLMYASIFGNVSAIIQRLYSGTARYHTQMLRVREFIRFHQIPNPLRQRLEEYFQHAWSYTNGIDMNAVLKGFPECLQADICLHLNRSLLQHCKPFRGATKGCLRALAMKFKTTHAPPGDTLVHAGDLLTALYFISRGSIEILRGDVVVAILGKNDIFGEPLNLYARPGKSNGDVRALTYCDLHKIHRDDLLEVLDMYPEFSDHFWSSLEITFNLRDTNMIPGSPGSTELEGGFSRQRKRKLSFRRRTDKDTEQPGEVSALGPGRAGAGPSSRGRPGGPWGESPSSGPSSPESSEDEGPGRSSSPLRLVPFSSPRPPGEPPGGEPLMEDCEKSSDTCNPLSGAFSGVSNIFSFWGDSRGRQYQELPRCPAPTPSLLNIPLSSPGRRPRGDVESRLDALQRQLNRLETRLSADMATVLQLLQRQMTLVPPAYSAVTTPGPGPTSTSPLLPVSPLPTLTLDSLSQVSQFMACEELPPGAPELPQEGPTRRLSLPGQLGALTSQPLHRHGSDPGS
Chain of CYP3A4 (P08684 whole entry): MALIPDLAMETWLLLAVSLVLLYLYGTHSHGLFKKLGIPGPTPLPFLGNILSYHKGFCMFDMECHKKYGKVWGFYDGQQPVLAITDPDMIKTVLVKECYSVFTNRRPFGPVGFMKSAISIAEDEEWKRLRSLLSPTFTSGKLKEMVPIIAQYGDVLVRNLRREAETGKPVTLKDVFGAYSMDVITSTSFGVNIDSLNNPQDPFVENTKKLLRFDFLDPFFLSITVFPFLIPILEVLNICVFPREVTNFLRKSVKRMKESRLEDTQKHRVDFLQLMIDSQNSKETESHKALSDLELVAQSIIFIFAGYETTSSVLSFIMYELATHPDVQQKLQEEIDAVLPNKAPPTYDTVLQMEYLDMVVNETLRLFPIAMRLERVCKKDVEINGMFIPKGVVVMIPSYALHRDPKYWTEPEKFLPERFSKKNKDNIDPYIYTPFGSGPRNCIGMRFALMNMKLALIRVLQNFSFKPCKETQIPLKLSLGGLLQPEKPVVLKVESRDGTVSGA

Compound | cell growth (% of control) at 48 h, 10 µM [1] [%] | inhibition at 0.5 h, 10 µM [2] [%] | inhibition [3] | inhibition of growth at 50 µM [4] [%] | cytotoxicity at 6 h, 10 µM [5] [%] | cell growth (% of control) at 48 h, 10 µM [6] [%] | inhibition at 2 h, 10 µM [7] [%] | inhibition at 0.75 h, 10 µM [8] [%] | inhibition at 0.5 h, 10 µM [9] [%] | Activity [10] [%] | Activity [11] [%] | inhibition at 0.5 h, 10 µM [12] [%] | viability at 72 h, 50 µM [13] [%] | growth inhibition (GI) [14] | PF [15] | inhibition [16] [%] | inhibition of growth at 50 µM [17] [%] | inhibition at 0.5 h, 10 µM [18] [%] | viability at 72 h, 100 µM [19] [%] | inhibition at 0.5 h, 10 µM [20] [%] | further results
N/C(S)=N/N=C/c1ccc([N+](=O)[O-])cc1 | 122 | -3.66 | 3.76% | 40.1 | 0.08 | 128 | 4.43 | -9.68 | -38.4 | 8.17 | 36.33 | 11.6 | 85.6 | inactive | 1.12 | 7.99 | 19 | -16.9 | 75.6 | 8.17 | –
NC(=S)N/N=C/C(O)C(O)C(O)CO (stereo not given) | 95.7 | -19.7 | 1.7% | – | -1.92 | 129 | -11.1 | -7.51 | -35.1 | 0.5 | 16.17 | -13.2 | 146 | inactive | 0.65 | 4.38 | – | -54.5 | 67.6 | -27.9 | growth inhibition (GI) [4]: inactive; growth inhibition (GI) [17]: inactive
NC(=S)N/N=C/c1cccc(-c2ccccc2)c1 | 111 | 14.7 | 9.25% | 20.2 | 4.4 | 110 | 5.99 | -4.25 | -27.2 | 28.5 | 93.5 | 83.9 | 112 | – | 1.77 | 3.5 | 35.8 | 20.6 | 45.2 | 5.26 | inhibition of growth at 50 µM [14]: 0.9%
COc1cc(/C=N/NC(N)=S)cc(OC)c1OC | 111 | -6.01 | 2.13% | – | 4.79 | 140 | -1.36 | -17.7 | -28.1 | 2.67 | 51.67 | 15.1 | 65.5 | – | 1.92 | 7.53 | 7.19 | -21 | 40.2 | -30.2 | growth inhibition (GI) [4]: inactive; inhibition of growth at 50 µM [14]: 0.21%
N/C(S)=N/N=C/c1ccc(Cl)c(Cl)c1 | 107 | 24.3 | inactive | 23.1 | 5.87 | 100 | -9.32 | -9.56 | -14.9 | 37.33 | 84 | 76.8 | 101 | inactive | 1.36 | 9.38 | 17.6 | 27.3 | 56.4 | -10.6 | –
